Results as given in publication PMC8923172 (Antimicrobial Agents and Chemotherapy, 2022).
Where two headings read alike, the source gives them in different places. Marks after values point to notes of the source that are not given here. Residues, ends and D or L forms follow the SMILES beside them.

What was measured:
[1] = Hematology of cynomolgus monkeys at the end of treatment; format: in vivo; settings: median (IQR)
Procedure, shortened: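 GLP 10-day study in male and female cynomolgus monkeys (n = 3-5/sex/group) dosed once daily with 0 (placebo), 5, 10 or 15 mg/kg test compound by i.v. infusion over 60 ± 5 min. Hematology, serum chemistry and coagulation were taken at end of treatment and reported as median (IQR). Dose groups were compared by Kruskal-Wallis with Dunn's multiple comparison test.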

[2] = for Cmax: 20-min i.v. infusion, n=12, estimate (SE); for AUCτ / λz: i.v. infusion, n=12, pooled

**Q.** With CC[C@H](C)[C@@H]1NC(=O)[C@@H]2CSSC[C@H](NC(=O)[C@H](CCCNC(=N)N)NC(=O)[C@@H]3CSSC[C@H](NC1=O)C(=O)N[C@@H]([C@@H](C)O)C(=O)N[C@@H](CCCNC(=N)N)C(=O)NCC(=O)N[C@@H](Cc1ccccc1)C(=O)N3)C(=O)N[C@@H](CC(C)C)C(=O)N[C@H]1CSSC[C@H](NC(=O)[C@H](C(C)C)NC(=O)CNC(=O)[C@H](CCCNC(=N)N)NC(=O)[C@H](CCCNC(=N)N)NC1=O)C(=O)N[C@@H](CCCNC(=N)N)C(=O)N2 [RTD-1, Rhesus theta (θ) defensin-1] (HELM PEPTIDE1{G.F.C.R.C.L.C.R.R.G.V.C.R.C.I.C.T.R}$PEPTIDE1,PEPTIDE1,3:R3-16:R3|PEPTIDE1,PEPTIDE1,5:R3-14:R3|PEPTIDE1,PEPTIDE1,7:R3-12:R3|PEPTIDE1,PEPTIDE1,1:R1-18:R2$$$V2.0) as the molecule, how does the Platelets ([1]; female, 15 mg/kg/day) read?
**A.** 513.00 (299.00) 10^3/mm^3

**Q.** And the RBC ([1]; female, 15 mg/kg/day)?
**A.** 6.04 (1.28) 10^6/mm^3

**Q.** And the RDW ([1]; female, 15 mg/kg/day)?
**A.** 14.70 (1.80) %

**Q.** What about the “Reticulocytes, absolute” value ([1]; female, 15 mg/kg/day) of the same molecule?
**A.** 83.90 (46.10) 10^9/L

**Q.** What about the WBC ([1]; female, 15 mg/kg/day) of the same molecule?
**A.** 16.10 (5.40) 10^3/mm^3

**Q.** And the “Basophils, absolute” value ([1]; male, 5 mg/kg/day)?
**A.** 0.12 (0.08) 10^3/mm^3

**Q.** What about the “Eosinophils, absolute” value ([1]; male, 5 mg/kg/day) of the same molecule?
**A.** 0.26 (0.12) 10^3/mm^3

**Q.** And the Hematocrit ([1]; male, 5 mg/kg/day)?
**A.** 43.10 (3.05) %

**Q.** And the Hemoglobin ([1]; male, 5 mg/kg/day)?
**A.** 12.70 (0.85) g/dL

**Q.** And the “LUC, absolute” value ([1]; male, 5 mg/kg/day)?
**A.** 0.15 (0.07) 10^3/mm^3

**Q.** What about the “Lymphocytes, absolute” value ([1]; male, 5 mg/kg/day) of the same molecule?
**A.** 6.85 (3.12) 10^3/mm^3

**Q.** What about the MCH ([1]; male, 5 mg/kg/day) of the same molecule?
**A.** 19.80 (0.55) pg

**Q.** What about the MCHC ([1]; male, 5 mg/kg/day) of the same molecule?
**A.** 26.40 (1.55) g/dL

**Q.** What about the MCV ([1]; male, 5 mg/kg/day) of the same molecule?
**A.** 75.10 (2.10) fL

**Q.** And the “Monocytes, absolute” value ([1]; male, 5 mg/kg/day)?
**A.** 0.74 (0.23) 10^3/mm^3

**Q.** And the “Neutrophils, absolute” value ([1]; male, 5 mg/kg/day)?
**A.** 4.65 (3.33) 10^3/mm^3

**Q.** And the Platelets ([1]; male, 5 mg/kg/day)?
**A.** 358.00 (21.50) 10^3/mm^3

**Q.** And the RBC ([1]; male, 5 mg/kg/day)?
**A.** 6.06 (0.42) 10^6/mm^3

**Q.** What about the RDW ([1]; male, 5 mg/kg/day) of the same molecule?
**A.** 15.40 (1.00) %

**Q.** And the “Reticulocytes, absolute” value ([1]; male, 5 mg/kg/day)?
**A.** 43.70 (23.20) 10^9/L

**Q.** What about the WBC ([1]; male, 5 mg/kg/day) of the same molecule?
**A.** 14.70 (5.95) 10^3/mm^3

**Q.** What about the “Basophils, absolute” value ([1]; male, 10 mg/kg/day) of the same molecule?
**A.** 0.08 (0.04) 10^3/mm^3

**Q.** What about the “Eosinophils, absolute” value ([1]; male, 10 mg/kg/day) of the same molecule?
**A.** 0.20 (0.06) 10^3/mm^3

**Q.** And the Hematocrit ([1]; male, 10 mg/kg/day)?
**A.** 42.60 (5.20) %

**Q.** And the Hemoglobin ([1]; male, 10 mg/kg/day)?
**A.** 11.90 (1.30) g/dL

**Q.** And the “LUC, absolute” value ([1]; male, 10 mg/kg/day)?
**A.** 0.15 (0.01) 10^3/mm^3

**Q.** And the “Lymphocytes, absolute” value ([1]; male, 10 mg/kg/day)?
**A.** 5.85 (2.85) 10^3/mm^3

**Q.** And the MCH ([1]; male, 10 mg/kg/day)?
**A.** 20.30 (1.00) pg

**Q.** And the MCHC ([1]; male, 10 mg/kg/day)?
**A.** 27.90 (0.35) g/dL

**Q.** And the MCV ([1]; male, 10 mg/kg/day)?
**A.** 72.00 (4.00) fL

**Q.** What about the “Monocytes, absolute” value ([1]; male, 10 mg/kg/day) of the same molecule?
**A.** 0.63 (0.18) 10^3/mm^3

**Q.** And the “Neutrophils, absolute” value ([1]; male, 10 mg/kg/day)?
**A.** 4.31 (1.38) 10^3/mm^3

**Q.** What about the Platelets ([1]; male, 10 mg/kg/day) of the same molecule?
**A.** 450.00 (114.00) 10^3/mm^3

**Q.** And the RBC ([1]; male, 10 mg/kg/day)?
**A.** 6.35 (0.58) 10^6/mm^3

**Q.** What about the RDW ([1]; male, 10 mg/kg/day) of the same molecule?
**A.** 17.20 (1.35) %

**Q.** And the “Reticulocytes, absolute” value ([1]; male, 10 mg/kg/day)?
**A.** 60.00 (71.70) 10^9/L

**Q.** And the WBC ([1]; male, 10 mg/kg/day)?
**A.** 11.00 (1.75) 10^3/mm^3

**Q.** And the “Basophils, absolute” value ([1]; male, 15 mg/kg/day)?
**A.** 0.11 (0.10) 10^3/mm^3

**Q.** And the “Eosinophils, absolute” value ([1]; male, 15 mg/kg/day)?
**A.** 0.39 (0.70) 10^3/mm^3

**Q.** What about the Hematocrit ([1]; male, 15 mg/kg/day) of the same molecule?
**A.** 38.40 (2.30) %

**Q.** What about the Hemoglobin ([1]; male, 15 mg/kg/day) of the same molecule?
**A.** 11.10 (0.90) g/dL

**Q.** And the “LUC, absolute” value ([1]; male, 15 mg/kg/day)?
**A.** 0.17 (0.11)^c 10^3/mm^3

**Q.** And the “Lymphocytes, absolute” value ([1]; male, 15 mg/kg/day)?
**A.** 4.78 (2.17) 10^3/mm^3

**Q.** And the MCH ([1]; male, 15 mg/kg/day)?
**A.** 20.20 (0.90) pg

**Q.** What about the MCHC ([1]; male, 15 mg/kg/day) of the same molecule?
**A.** 28.90 (1.20) g/dL

**Q.** And the MCV ([1]; male, 15 mg/kg/day)?
**A.** 71.20 (3.40) fL

**Q.** What about the “Monocytes, absolute” value ([1]; male, 15 mg/kg/day) of the same molecule?
**A.** 1.10 (0.74) 10^3/mm^3

**Q.** What about the “Neutrophils, absolute” value ([1]; male, 15 mg/kg/day) of the same molecule?
**A.** 7.62 (9.59) 10^3/mm^3

**Q.** What about the Platelets ([1]; male, 15 mg/kg/day) of the same molecule?
**A.** 634.00 (42.00)^d 10^3/mm^3

**Q.** What about the RBC ([1]; male, 15 mg/kg/day) of the same molecule?
**A.** 5.56 (0.40) 10^6/mm^3

**Q.** And the RDW ([1]; male, 15 mg/kg/day)?
**A.** 14.80 (0.80) %

**Q.** What about the “Reticulocytes, absolute” value ([1]; male, 15 mg/kg/day) of the same molecule?
**A.** 69.10 (47.50) 10^9/L

**Q.** And the WBC ([1]; male, 15 mg/kg/day)?
**A.** 14.90 (12.80) 10^3/mm^3

**Q.** And the Cmax ([2]; 5 mg/kg Day 1)?
**A.** 7,468 (1,202)^b ng/mL

**Q.** What about the AUCτ ([2]; 5 mg/kg Day 1) of the same molecule?
**A.** 14,956 ng · h/mL

**Q.** And the λz ([2]; 5 mg/kg Day 1)?
**A.** 0.056 h⁻¹

**Q.** And the AUCτ ([2]; 5 mg/kg Day 7)?
**A.** 12,468 ng · h/mL

**Q.** And the λz ([2]; 5 mg/kg Day 7)?
**A.** 0.104 h⁻¹

**Q.** What about the “AUCτ on day 7 lower than AUC0-∞ on day 1” value ([2]; 5 mg/kg/day) of the same molecule?
**A.** 22%

**Q.** And the Cmax ([2]; 10 mg/kg Day 1)?
**A.** 27,533 (1,419)* ng/mL

**Q.** And the AUCτ ([2]; 10 mg/kg Day 1)?
**A.** 41,669 ng · h/mL

**Q.** What about the λz ([2]; 10 mg/kg Day 1) of the same molecule?
**A.** 0.148 h⁻¹

**Q.** And the λz ([2]; 10 mg/kg Day 7)?
**A.** 0.133 h⁻¹

**Q.** And the “AUCτ on day 7 lower than AUC0-∞ on day 1” value ([2]; 10 mg/kg/day)?
**A.** 19%

**Q.** What about the Cmax ([2]; 20 mg/kg Day 1) of the same molecule?
**A.** 35,400 (5,350)# ng/mL

**Q.** And the λz ([2]; 20 mg/kg Day 1)?
**A.** 0.221 h⁻¹

**Q.** What about the “plasma levels during the recovery period (day 25)” value ([2]; all rats except one female at 10 mg/kg) of the same molecule?
**A.** undetectable

**Q.** What about the “increase in AUC0-∞ from 5 mg/kg to 20 mg/kg” value ([2]; single ascending dose) of the same molecule?
**A.** 8 fold
